Active and inactive are the calls of the source. The rule behind the calls is not given here.
What was measured:
Listeria monocytogenes [1] = assay: Antibacterial activity against Listeria monocytogenes ATCC 19115 at 0.5 times MIC after […] serial passages; format: functional
Method in brief: (§1)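 Multi-step resistance selection with serial sub-culture of bacteria at sub-inhibitory compound concentrations for 15 passages. MIC was redetermined after each passage to follow any increase over the starting value. Amikacin was run in parallel as reference.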

[2] = Antifungal activity against fluconazole/itraconazole/voriconazole-resistant Candida albicans ATCC 10231; format: functional
[3] = Cytotoxicity against human A549 cells assessed as reduction in cell survival; format: toxicity, cell-based
[4] = Antifungal activity against fluconazole/itraconazole/voriconazole-resistant Candida albicans ATCC 64124; format: functional
[5] = Antibacterial activity against Salmonella enterica ATCC 14028; format: functional
[6] = Antifungal activity against fluconazole/itraconazole/voriconazole-susceptible Candida albicans ATCC 2310; format: functional
Acinetobacter baumannii = assay: Antibacterial activity against Acinetobacter baumannii ATCC 19606; format: functional
Enterococcus [7] = assay: Antibacterial activity against vancomycin-resistant Enterococcus at 0.5 times MIC after […] serial passages; format: functional; method in brief: as §1
[8] = Antifungal activity against fluconazole/itraconazole/voriconazole-resistant Candida albicans ATCC 1237; format: functional
Enterobacter cloacae = assay: Antibacterial activity against Enterobacter cloacae ATCC 13047; format: functional; conditions: subsp. cloacae ATCC 13047
Bacillus subtilis = assay: Antibacterial activity against Bacillus subtilis 168; format: functional; conditions: subsp. subtilis str. 168
[9] = Cytotoxicity against human BEAS2B cells assessed as reduction in cell survival; format: toxicity, cell-based; conditions: beas-2b
Candida albicans [10] = assay: Antifungal activity against Candida albicans ATCC 1003; format: functional
[11] = Antifungal activity against fluconazole/itraconazole/voriconazole-susceptible Candida albicans ATCC 2876; format: functional
[12] = Antifungal activity against fluconazole/itraconazole/voriconazole-resistant Candida albicans ATCC 90819; format: functional
Escherichia coli = assay: Antibacterial activity against Escherichia coli MC1061; format: functional
Method in brief: (§2)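 Values were set in μM and converted to μg/mL for presentation. Amikacin, ampicillin and ofloxacin served as positive controls.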

Klebsiella pneumoniae = assay: Antibacterial activity against Klebsiella pneumoniae ATCC 27736; format: functional
[13] = test system: Mycolicibacterium smegmatis; assay: Antimycobacterial activity against Mycobacterium smegmatis MC2 155; format: functional; conditions: str. MC2 155; method in brief: as §2
Listeria monocytogenes [14] = assay: Antibacterial activity against Listeria monocytogenes ATCC 19115; format: functional
Candida albicans [15] = assay: Induction of intracellular ROS production in Candida albicans ATCC 10231 at 1 to 2 times MIC after 1 hr by DCFH-DA probe based fluorescence microscopic analysis; format: functional, cell-based
Method in brief: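 C. albicans ATCC 10231 was exposed for 1 h at 35 °C, with untreated cells as negative control and 1 mM H2O2 as positive control. Cells were then stained with DCFH-DA (20 μg/mL), and intracellular ROS was read by fluorescence microscopy.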

Pseudomonas aeruginosa [16] = assay: Antibacterial activity against Pseudomonas aeruginosa ATCC 27853; format: functional
Enterococcus [17] = assay: Antibacterial activity against vancomycin-resistant Enterococcus; format: functional; method in brief: as §2
Enterococcus [18] = assay: Ratio of MIC for vancomycin-resistant Enterococcus after and before 15 serial passages at 0.5 times MIC; format: functional; method in brief: as §1
Listeria monocytogenes [19] = assay: Ratio of MIC for Listeria monocytogenes ATCC 19115 after and before 15 serial passages at 0.5 times MIC; format: functional; method in brief: as §1
Staphylococcus aureus [20] = assay: Antibacterial activity against methicillin-resistant Staphylococcus aureus; format: functional; method in brief: as §2
Staphylococcus aureus [21] = assay: Ratio of MIC for methicillin-resistant Staphylococcus aureus after and before 15 serial passages at 0.5 times MIC; format: functional; method in brief: as §1
Candida albicans [22] = assay: Ratio of MIC for Candida albicans ATCC 10231 after and before 13 serial passages at 0.5 times MIC; format: functional
Pseudomonas aeruginosa [23] = assay: Ratio of MIC for Pseudomonas aeruginosa ATCC 27853 after and before 15 serial passages at 0.5 times MIC; format: functional; method in brief: as §1

SMILES | MIC [2] [µM] | IC50 [3] [µg/mL] | MIC [4] [µM] | MIC [5] [µM] | MIC [6] [µM] | MIC (Acinetobacter baumannii) [µM] | MIC [8] [µM] | MIC (Enterobacter cloacae) [µM] | MIC (Bacillus subtilis) [µM] | IC50 [9] [µg/mL] | MIC (Candida albicans [10]) [µM] | MIC [11] [µM] | MIC [12] [µM] | MIC (Escherichia coli) [µM] | MIC (Klebsiella pneumoniae) [µM] | MIC [13] [µM] | MIC (Listeria monocytogenes [14]) [µM] | Activity (Candida albicans [15]) | MIC (Pseudomonas aeruginosa [16]) [µM] | fold change (FC) (Enterococcus [18]) | also measured
Cl.N=C(N)N/N=C/c1ccc(-c2ccc(/C=N/Nc3ccccc3Cl)cc2)cc1 | 4.6 | 2.8 | 9.2 | > 500 | 4.6 | > 500 | 9.2 | > 500 | > 500 | 2.3 | 4.6 | 4.6 | 4.6 | > 500 | > 500 | 3.9 | 1 to 2 | Active | > 500 | – | Activity (Listeria monocytogenes [1]): Active; Activity (Enterococcus [7]): Active
C/C(=N\NC(=N)N)c1ccc(CCc2ccc(/C(C)=N/NC(=N)N)cc2)cc1.Cl.Cl | 17.3 | 2.9 | > 69.3 | > 500 | 69.3 | > 500 | 34.6 | > 500 | > 500 | 1.8 | 34.6 | 8.6 | 17.3 | > 500 | > 500 | 1 | 1 | – | > 500 | 16 | MIC (Enterococcus [17]): 1 µM; fold change (FC) (Listeria monocytogenes [19]): 8; MIC (Staphylococcus aureus [20]): 1 to 2 µM; fold change (FC) (Staphylococcus aureus [21]): 4 - 16
C/C(=N\NC(=N)N)c1ccc2c(c1)Cc1cc(/C(C)=N/NC(=N)N)ccc1-2.Cl.Cl | 2.3 to 4.6 | 2.5 | 2.3 | 3.9 | 2.3 | 500 | 4.6 | 500 | 7.8 | 1.8 | 2.3 | 2.3 | 4.6 | 500 | 31.3 to 62.5 | – | < 0.5 | Active | 1 to 2 | 1 | fold change (FC) (Candida albicans [22]): 2; fold change (FC) (Pseudomonas aeruginosa [23]): 1; fold change (FC) (Listeria monocytogenes [19]): 1; MIC (Staphylococcus aureus [20]): 1 to 2 µM; fold change (FC) (Staphylococcus aureus [21]): 1

From ChEMBL document CHEMBL3871280, “Bis(N-amidinohydrazones) and N-(amidino)-N'-aryl-bishydrazones: New classes of antibacterial/antifungal agents” (Bioorg Med Chem, 2017)
